Experimental data as given in ChEMBL document CHEMBL4257465, “Strigolactones: a plant phytohormone as novel anti-inflammatory agents” (Medchemcomm, 2018).
Activity calls are given as the source filed them. The rule behind the calls is not given here.

Experiments:
RAW264.7 [1] = assay: Antiinflammatory activity in LPS-induced mouse RAW264.7 cells assessed as TNFalpha levels at 1.25 uM pretreated for 2 hrs followed by LPS stimulation and measured after 12 hrs by ELISA (reference value: 5313.7 +/- 420.9 pg/ml); assay type: functional
RAW264.7 [2] = assay: Antiinflammatory activity in LPS-induced mouse RAW264.7 cells assessed as TNFalpha levels at 2.5 uM pretreated for 2 hrs followed by LPS stimulation and measured after 12 hrs by ELISA (reference value: 5313.7 +/- 420.9 pg/ml); assay type: functional
RAW264.7 [3] = assay: Antiinflammatory activity in LPS-induced mouse RAW264.7 cells assessed as TNFalpha levels at 5 uM pretreated for 2 hrs followed by LPS stimulation and measured after 12 hrs by ELISA (reference value: 5313.7 +/- 420.9 pg/ml); assay type: functional
Method in brief: (§1)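 RAW264.7 murine macrophages (DMEM, 10% serum, 37 °C, 5% CO2) seeded at 5 × 10^5 cells per well, pretreated 2 h with compound at 10, 5, 2.5 or 1.25 μM (DMSO 0.1% v/v), then LPS (E. coli 0127:B8) 100 ng mL−1 added. Supernatant TNF-α or IL-6 read by mouse ELISA kit after 6, 12 and 24 h. Mean ± SD, n = 3, three independent experiments.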

RAW264.7 [4] = assay: Antiinflammatory activity in LPS-induced mouse RAW264.7 cells assessed as TNFalpha levels at 1.25 uM pretreated for 2 hrs followed by LPS stimulation and measured after 6 hrs by ELISA (reference value: 4377.1 +/- 318.6 pg/ml); assay type: functional; method in brief: as §1
RAW264.7 [5] = assay: Antiinflammatory activity in LPS-induced mouse RAW264.7 cells assessed as TNFalpha levels at 5 uM pretreated for 2 hrs followed by LPS stimulation and measured after 6 hrs by ELISA (reference value: 4377.1 +/- 318.6 pg/ml); assay type: functional; method in brief: as §1
RAW264.7 [6] = assay: Antiinflammatory activity in LPS-induced mouse RAW264.7 cells assessed as TNFalpha levels at 10 uM pretreated for 2 hrs followed by LPS stimulation and measured after 6 hrs by ELISA (reference value: 4377.1 +/- 318.6 pg/ml); assay type: functional; method in brief: as §1
RAW264.7 [7] = assay: Antiinflammatory activity in LPS-induced mouse RAW264.7 cells assessed as TNFalpha levels at 10 uM pretreated for 2 hrs followed by LPS stimulation and measured after 12 hrs by ELISA (reference value: 5313.7 +/- 420.9 pg/ml); assay type: functional; method in brief: as §1
RAW264.7 [8] = assay: Antiinflammatory activity in LPS-induced mouse RAW264.7 cells assessed as TNFalpha levels at 1.25 uM pretreated for 2 hrs followed by LPS stimulation and measured after 24 hrs by ELISA (reference value: 9653.7 +/- 377.3 pg/ml); assay type: functional; method in brief: as §1
Danio rerio = assay: In-vivo antiinflammatory activity in 4 days post fertilized zebrafish larvae harboring coronilla-eGFP/Lyc-dsRed assessed as reduction in neutrophil recruitment to wounded tail at 5 to 20 uM measured after 3 to 6 hrs by fluorescence microscopic analysis; assay type: functional, organism-based
Method in brief: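 Double transgenic neutrophil/macrophage reporter larvae (Coronilla-eGFP/Lyc-dsRed), 4 dpf, tail-cut. […] Neutrophils and macrophages gathering at the wound imaged by fluorescence microscopy at 3 and 6 h. 6–8 larvae per group. Uncut larvae serve as blank, untreated cut larvae as control.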

[9] = target: T1, NF-kappa-B inhibitor alpha (Mus musculus) (UniProt Q9Z1E3); assay: Inhibition of LPS-induced IkappaBalpha phosphorylation in mouse RAW264.7 cells after 4 hrs by Western blot analysis; assay type: cell-based
T1 sequence (whole entry): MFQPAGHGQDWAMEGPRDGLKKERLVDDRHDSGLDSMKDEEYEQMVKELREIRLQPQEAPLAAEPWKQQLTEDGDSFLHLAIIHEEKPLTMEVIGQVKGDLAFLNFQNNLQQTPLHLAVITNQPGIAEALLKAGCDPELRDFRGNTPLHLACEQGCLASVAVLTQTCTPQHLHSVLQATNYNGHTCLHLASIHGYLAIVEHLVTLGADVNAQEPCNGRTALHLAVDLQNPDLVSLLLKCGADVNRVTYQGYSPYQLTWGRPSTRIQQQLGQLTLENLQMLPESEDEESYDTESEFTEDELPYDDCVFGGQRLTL
Method in brief: (§2)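 RAW264.7 cells at 2 × 10^6 per well given fresh medium with compound (10, 5, 2.5, 1.25 μM) plus LPS 500 ng mL−1 for 4 h. Lysed in IP buffer with 1 mM PMSF, protein by BCA. Run on 12.5% SDS-PAGE and blotted. Phospho and total ERK1/2 (Thr202/Tyr204), p38 (Thr180/Tyr182), IκBα (Ser32/36) and NF-κB p65 detected by ECL. Mean ± SD, n = 3.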

[10] = target: Mitogen-activated protein kinase 1 and 3 (ERK2 and ERK1) (Mus musculus) (UniProt P63085+Q63844); assay: Inhibition of LPS-induced ERK1/2 phosphorylation in mouse RAW264.7 cells after 4 hrs by Western blot analysis; assay type: cell-based; method in brief: as §2
Chain of Mitogen-activated protein kinase 1 and 3 (ERK2 and ERK1) (Mus musculus) (P63085 whole entry, looked up): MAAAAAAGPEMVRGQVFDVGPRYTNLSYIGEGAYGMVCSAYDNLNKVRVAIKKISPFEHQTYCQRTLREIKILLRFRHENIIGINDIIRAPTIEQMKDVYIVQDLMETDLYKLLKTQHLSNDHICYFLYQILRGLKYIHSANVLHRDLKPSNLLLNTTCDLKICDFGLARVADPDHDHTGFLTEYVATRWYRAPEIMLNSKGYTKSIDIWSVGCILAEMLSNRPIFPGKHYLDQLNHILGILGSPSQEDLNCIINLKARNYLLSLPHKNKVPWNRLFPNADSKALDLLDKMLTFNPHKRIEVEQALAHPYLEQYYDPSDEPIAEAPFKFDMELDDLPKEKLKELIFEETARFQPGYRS
Chain of Mitogen-activated protein kinase 1 and 3 (ERK2 and ERK1) (Mus musculus) (Q63844 whole entry, looked up): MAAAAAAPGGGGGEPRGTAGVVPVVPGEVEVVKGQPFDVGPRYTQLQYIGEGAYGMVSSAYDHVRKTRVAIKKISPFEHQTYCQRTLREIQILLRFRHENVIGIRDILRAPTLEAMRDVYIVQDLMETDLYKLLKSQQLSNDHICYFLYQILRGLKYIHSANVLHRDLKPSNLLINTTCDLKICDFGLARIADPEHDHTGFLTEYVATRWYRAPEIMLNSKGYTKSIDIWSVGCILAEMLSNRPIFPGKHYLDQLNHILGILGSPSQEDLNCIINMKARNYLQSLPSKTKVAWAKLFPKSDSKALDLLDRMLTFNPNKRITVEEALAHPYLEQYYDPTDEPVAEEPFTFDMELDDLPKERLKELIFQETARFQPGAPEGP

RAW264.7 [11] = assay: Antiinflammatory activity in LPS-induced mouse RAW264.7 cells assessed as IL-6 levels at 1.25 uM pretreated for 2 hrs followed by LPS stimulation and measured after 6 hrs by ELISA (reference value: 472.3 +/- 25.8 pg/ml); assay type: functional; method in brief: as §1
RAW264.7 [12] = assay: Antiinflammatory activity in LPS-induced mouse RAW264.7 cells assessed as IL-6 levels at 5 uM pretreated for 2 hrs followed by LPS stimulation and measured after 6 hrs by ELISA (reference value: 472.3 +/- 25.8 pg/ml); assay type: functional; method in brief: as §1
RAW264.7 [13] = assay: Antiinflammatory activity in LPS-induced mouse RAW264.7 cells assessed as IL-6 levels at 5 uM pretreated for 2 hrs followed by LPS stimulation and measured after 12 hrs by ELISA (reference value: 1394 +/- 62.6 pg/ml); assay type: functional; method in brief: as §1
RAW264.7 [14] = assay: Antiinflammatory activity in LPS-induced mouse RAW264.7 cells assessed as IL-6 levels at 1.25 uM pretreated for 2 hrs followed by LPS stimulation and measured after 12 hrs by ELISA (reference value: 1394 +/- 62.6 pg/ml); assay type: functional; method in brief: as §1
RAW264.7 [15] = assay: Antiinflammatory activity in LPS-induced mouse RAW264.7 cells assessed as IL-6 levels at 10 uM pretreated for 2 hrs followed by LPS stimulation and measured after 24 hrs by ELISA (reference value: 1966.6 +/- 102.3 pg/ml); assay type: functional; method in brief: as §1
RAW264.7 [16] = assay: Antiinflammatory activity in LPS-induced mouse RAW264.7 cells assessed as IL-6 levels at 2.5 uM pretreated for 2 hrs followed by LPS stimulation and measured after 24 hrs by ELISA (reference value: 1966.6 +/- 102.3 pg/ml); assay type: functional; method in brief: as §1
RAW264.7 [17] = assay: Antiinflammatory activity in LPS-induced mouse RAW264.7 cells assessed as IL-6 levels at 1.25 uM pretreated for 2 hrs followed by LPS stimulation and measured after 24 hrs by ELISA (reference value: 1966.6 +/- 102.3 pg/ml); assay type: functional; method in brief: as §1

SMILES: CC1=C[C@H](O/C=C2/C(=O)O[C@@H]3c4ccccc4C[C@H]23)OC1=O
- Activity (RAW264.7 [1]): 5303.7 pg/mL
- Activity (RAW264.7 [2]): 5186.9 pg/mL
- Activity (RAW264.7 [3]): 5036.1 pg/mL
- Activity (RAW264.7 [4]): 4388.3 pg/mL
- Activity (RAW264.7 [5]): 4140.7 pg/mL
- Activity (RAW264.7 [6]): 3862.3 pg/mL
- Activity (RAW264.7 [7]): 4685.5 pg/mL
- Activity (RAW264.7 [8]): 9565.4 pg/mL
- Activity (Danio rerio): Active
- inhibition [9]: Dose-dependent effect
- inhibition [10]: Dose-dependent effect
- Activity (RAW264.7 [11]): 461.2 pg/mL
- Activity (RAW264.7 [12]): 387.1 pg/mL
- Activity (RAW264.7 [13]): 1090.7 pg/mL
- Activity (RAW264.7 [14]): 1351.9 pg/mL
- Activity (RAW264.7 [15]): 1002.2 pg/mL
- Activity (RAW264.7 [16]): 1729.3 pg/mL
- Activity (RAW264.7 [17]): 1892.3 pg/mL

SMILES: CC1=C[C@@H](O/C=C2/C(=O)O[C@H]3c4ccccc4C[C@@H]23)OC1=O
- Activity (RAW264.7 [1]): 5319.6 pg/mL
- Activity (RAW264.7 [2]): 5212.4 pg/mL
- Activity (RAW264.7 [3]): 5079.1 pg/mL
- Activity (RAW264.7 [4]): 4367.3 pg/mL
- Activity (RAW264.7 [5]): 4209.3 pg/mL
- Activity (RAW264.7 [6]): 3927.4 pg/mL
- Activity (RAW264.7 [7]): 4721.3 pg/mL
- Activity (RAW264.7 [8]): 9582.9 pg/mL
- Activity (Danio rerio): Active
- inhibition [9]: Dose-dependent effect
- inhibition [10]: Dose-dependent effect
- Activity (RAW264.7 [11]): 470.1 pg/mL
- Activity (RAW264.7 [12]): 410.3 pg/mL
- Activity (RAW264.7 [13]): 1177 pg/mL
- Activity (RAW264.7 [14]): 1374.3 pg/mL
- Activity (RAW264.7 [15]): 1061.3 pg/mL
- Activity (RAW264.7 [16]): 1787.6 pg/mL
- Activity (RAW264.7 [17]): 1936.5 pg/mL
